In ChEMBL document CHEMBL3992519 (J Med Chem, 2017):
The source made the active and inactive calls. The calls are words filed in the database; no cut-off is given here.

Assays:
[1] = Solubility of the compound in water; assay type: physicochemical; settings: buffer
[2] = biological target: Mu-type opioid receptor (Homo sapiens, UniProt P35372); assay: Displacement of [3H]DAMGO from human mu opioid receptor expressed in CHO cell membranes by micro-beta scintillation counting method
[3] = biological target: T1, Orexin/Hypocretin receptor type 1 (Homo sapiens, UniProt O43613); assay: Antagonist activity at human OX1R expressed in CHOK1 cells assessed as inhibition of orexin A-induced intracellular calcium level preincubated for 15 mins followed by orexin A addition by Fura-2-AM dye based fluorescence assay
T1 sequence (O43613 whole entry): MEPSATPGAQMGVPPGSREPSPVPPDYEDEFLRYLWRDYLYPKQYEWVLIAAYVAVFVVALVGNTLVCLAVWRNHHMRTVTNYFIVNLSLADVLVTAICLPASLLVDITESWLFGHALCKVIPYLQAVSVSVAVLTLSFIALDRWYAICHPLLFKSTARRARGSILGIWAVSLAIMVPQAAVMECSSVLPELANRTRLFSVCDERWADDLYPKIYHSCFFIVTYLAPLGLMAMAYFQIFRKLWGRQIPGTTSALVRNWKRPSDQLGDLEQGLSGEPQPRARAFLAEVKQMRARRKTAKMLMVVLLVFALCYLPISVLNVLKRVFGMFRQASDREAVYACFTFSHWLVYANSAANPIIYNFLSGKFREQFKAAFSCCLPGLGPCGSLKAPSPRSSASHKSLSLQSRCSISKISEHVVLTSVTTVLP

[4] = Solubility of the compound in saline; assay type: physicochemical; settings: buffer
[5] = biological target: Delta-type opioid receptor (Homo sapiens, UniProt P41143); assay: Displacement of [3H]DPDPE from human delta opioid receptor expressed in CHO cell membranes by micro-beta scintillation counting method
Sequence of Delta-type opioid receptor (P41143 whole entry): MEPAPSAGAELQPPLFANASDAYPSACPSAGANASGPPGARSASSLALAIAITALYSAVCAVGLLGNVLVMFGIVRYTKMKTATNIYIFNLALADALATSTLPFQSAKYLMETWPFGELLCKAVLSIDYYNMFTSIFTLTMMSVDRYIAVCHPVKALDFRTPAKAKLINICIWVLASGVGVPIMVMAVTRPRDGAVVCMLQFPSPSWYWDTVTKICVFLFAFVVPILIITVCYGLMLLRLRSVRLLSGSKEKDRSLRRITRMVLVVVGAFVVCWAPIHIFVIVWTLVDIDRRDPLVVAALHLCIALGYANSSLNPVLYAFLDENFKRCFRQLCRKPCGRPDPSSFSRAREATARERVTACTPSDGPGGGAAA

[6] = biological target: Kappa-type opioid receptor (Homo sapiens, UniProt P41145); assay: Displacement of [3H]U69,593 from human kappa opioid receptor expressed in CHO cell membranes by micro-beta scintillation counting method
Sequence of Kappa-type opioid receptor (P41145 whole entry): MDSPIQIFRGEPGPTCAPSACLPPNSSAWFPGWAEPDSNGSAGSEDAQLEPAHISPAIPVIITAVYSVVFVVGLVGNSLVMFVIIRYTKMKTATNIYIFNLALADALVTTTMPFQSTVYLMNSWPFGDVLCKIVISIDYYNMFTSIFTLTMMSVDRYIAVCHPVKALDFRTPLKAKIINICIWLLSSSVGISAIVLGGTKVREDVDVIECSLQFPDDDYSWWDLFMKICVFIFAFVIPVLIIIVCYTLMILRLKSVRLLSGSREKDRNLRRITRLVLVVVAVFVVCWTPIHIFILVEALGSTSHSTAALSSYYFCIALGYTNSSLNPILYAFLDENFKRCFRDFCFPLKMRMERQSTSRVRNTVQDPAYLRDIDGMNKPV

[7] = Selectivity index, ratio of IC50 for human OX2R expressed in CHOK1 cells to IC50 for human OX1R expressed in CHOK1 cells
[8] = biological target: T2, Orexin receptor type 2 (Homo sapiens, UniProt O43614); assay: Antagonist activity at human OX2R expressed in CHOK1 cells assessed as inhibition of orexin A-induced intracellular calcium level preincubated for 15 mins followed by orexin A addition by Fura-2-AM dye based fluorescence assay; assay type: cell-based; settings: for inhibition (INH): human
T2 sequence (O43614 whole entry): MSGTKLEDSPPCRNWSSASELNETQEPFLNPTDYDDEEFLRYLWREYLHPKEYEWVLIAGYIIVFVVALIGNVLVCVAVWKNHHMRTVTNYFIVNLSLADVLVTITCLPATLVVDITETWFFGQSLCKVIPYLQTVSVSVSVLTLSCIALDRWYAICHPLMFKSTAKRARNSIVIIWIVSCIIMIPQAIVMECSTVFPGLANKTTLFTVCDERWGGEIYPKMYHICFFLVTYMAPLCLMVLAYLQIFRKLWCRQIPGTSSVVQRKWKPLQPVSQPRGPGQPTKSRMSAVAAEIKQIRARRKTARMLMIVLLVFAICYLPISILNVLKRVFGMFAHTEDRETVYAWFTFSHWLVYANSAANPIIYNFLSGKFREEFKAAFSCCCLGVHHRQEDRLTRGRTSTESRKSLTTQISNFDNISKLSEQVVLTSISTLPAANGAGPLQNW
Outline: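 CHO cells expressing human OX1R or OX2R; calcium transient assay. IC50 came from concentration-response curves in at least three independent assays, each run in triplicate. Ki was derived by the Cheng-Prusoff equation and reported as mean ± SEM. […] Some compounds were tested as HCl, MeSO3H or 2H2SO4 salts.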

[9] = biological target: T3, Orexin/Hypocretin receptor type 1 (Homo sapiens) (UniProt O43613)
T3 sequence (whole entry): T1 sequence (O43613 whole entry)

[10] = test system: Mus musculus; assay: Reduction in morphine dependence expression in ICR mouse assessed as inhibition of naloxone-precipitated jumping behavior at 10 mg/kg, ip administered 30 mins prior to first morphine injection each day for 5 days followed by naloxone challenge 2 hrs post last morphine dose measured over 60 mins; assay type: functional, organism-based
[11] = test system: Mus musculus; assay: Reduction in morphine dependence expression in ICR mouse assessed as inhibition of naloxone-precipitated body weight loss at 10 mg/kg, ip administered 30 mins prior to first morphine injection each day for 5 days followed by naloxone challenge 2 hrs post last morphine dose measured over 60 mins; assay type: functional, organism-based
[12] = test system: Mus musculus; assay: Reduction in morphine dependence expression in ICR mouse assessed as inhibition of naloxone-precipitated diarrhea at 10 mg/kg, ip administered 30 mins prior to first morphine injection each day for 5 days followed by naloxone challenge 2 hrs post last morphine dose measured over 60 mins; assay type: functional, organism-based

Sequence of Mu-type opioid receptor (P35372 whole entry): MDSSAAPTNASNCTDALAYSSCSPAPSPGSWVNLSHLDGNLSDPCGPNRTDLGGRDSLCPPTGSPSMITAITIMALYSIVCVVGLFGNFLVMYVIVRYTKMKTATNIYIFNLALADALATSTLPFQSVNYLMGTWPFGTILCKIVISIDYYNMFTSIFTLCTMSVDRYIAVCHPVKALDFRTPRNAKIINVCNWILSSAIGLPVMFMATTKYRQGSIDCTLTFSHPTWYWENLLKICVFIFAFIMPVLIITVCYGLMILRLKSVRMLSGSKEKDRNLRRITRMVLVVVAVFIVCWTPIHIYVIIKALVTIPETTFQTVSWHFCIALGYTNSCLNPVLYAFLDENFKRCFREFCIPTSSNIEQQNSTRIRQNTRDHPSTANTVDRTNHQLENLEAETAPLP

| Structure (SMILES) | solubility [1] | Ki [2] | Ki [3] | solubility [4] | Ki [5] | Ki [6] | Ratio IC50 [7] | Ki ([8]; read-out: Ki) | inhibition (INH) [8] | Ke [9] | Ki [8] | inhibition [10] | inhibition [11] | inhibition [12] |
| --- | --- | --- | --- | --- | --- | --- | --- | --- | --- | --- | --- | --- | --- | --- |
| COc1ccc2c3c1O[C@H]1[C@H](N(C)C(=O)/C=C/c4ccoc4)CC[C@@]4(O)[C@@H](C2)N(C(=O)C2CC2)CC[C@]314 | Insoluble | > 1000 nM | 12 nM | Insoluble | > 1000 nM | > 1000 nM | <88.4 |  |  |  |  |  |  |  |
| COc1ccc2c3c1O[C@H]1[C@H](N(C)C(=O)/C=C/c4ccoc4)CC[C@@]4(O)[C@@H](C2)N(C(=O)/C=C/c2ccccc2)CC[C@]314 | Insoluble | > 1000 nM | 14 nM | Insoluble | > 1000 nM | > 1000 nM | <88.4 |  |  |  |  |  |  |  |
| COc1ccc2c3c1O[C@H]1[C@H](N(C)C(=O)/C=C/c4ccoc4)CC[C@@]4(O)[C@@H](C2)N(S(=O)(=O)c2ccccc2)CC[C@]314 | Insoluble | > 1000 nM | 8.14 nM | Insoluble | > 1000 nM | > 1000 nM | <88.4 |  |  |  |  |  |  |  |
| COc1ccc2c3c1O[C@H]1[C@H](N(C)C(=O)/C=C/c4ccoc4)CC[C@@]4(O)[C@@H](C2)N(C(=O)c2ccc(C)cc2)CC[C@]314 | Insoluble |  | 14 nM | Insoluble |  |  | <88.4 | 725 nM |  |  |  |  |  |  |
| CN(C(=O)/C=C/c1ccoc1)[C@@H]1CC[C@@]2(O)[C@H]3Cc4cccc5c4[C@@]2(CCN3CC2CC2)[C@H]1O5 |  |  | 1240 nM |  |  |  |  |  | Not Active |  |  |  |  |  |
| CN(C(=O)/C=C/c1ccoc1)[C@@H]1CC[C@@]2(O)[C@H]3Cc4ccc(O)c5c4[C@@]2(CCN3CC2CC2)[C@H]1O5.Cl [NALFURAFINE HYDROCHLORIDE] | Insoluble | 5.99 nM | 250 nM | Insoluble | 693 nM |  |  |  | Not Active |  |  |  |  |  |
| COc1ccc2c3c1O[C@H]1[C@H](N(C)C(=O)/C=C/c4ccccn4)CC[C@@]4(O)[C@@H](C2)N(S(=O)(=O)c2ccccc2N(C)C)CC[C@]314.O=S(=O)(O)O.O=S(=O)(O)O |  | > 1000 nM |  |  | > 1000 nM | > 1000 nM |  |  |  |  |  |  |  |  |
| CN(C)c1ccc(S(=O)(=O)N2CC[C@]34c5c6ccc(O)c5O[C@H]3[C@H](N(C)C(=O)/C=C/c3ccoc3)CC[C@@]4(O)[C@H]2C6)cc1 |  | 971 nM |  |  | > 1000 nM | 200 nM |  |  |  |  |  |  |  |  |
| COc1ccc2c3c1O[C@H]1[C@H](N(C)C(=O)/C=C/c4ccoc4)CC[C@@]4(O)[C@@H](C2)N(S(=O)(=O)c2ccccc2[N+](=O)[O-])CC[C@]314 | Insoluble |  | 1.81 nM | Insoluble |  |  | <88.4 |  |  | 3.69 nM | Not Active |  |  |  |
| COc1ccc2c3c1O[C@H]1[C@H](N(C)C(=O)/C=C/c4ccoc4)CC[C@@]4(O)[C@@H](C2)N(CC2CC2)CC[C@]314 |  |  | 22.5 nM |  |  |  |  |  | Not Active |  |  |  |  |  |
| COc1ccc2c3c1O[C@H]1[C@H](N(C)C(=O)/C=C/c4ccccn4)CC[C@@]4(O)[C@@H](C2)N(S(=O)(=O)c2ccccc2N(C)C)CC[C@]314 |  |  |  |  |  |  |  |  |  |  |  | Active | Active | Active |
| COc1ccc2c3c1O[C@H]1[C@H](N(C)C(=O)/C=C/c4ccoc4)CC[C@@]4(O)[C@@H](C2)N(C(=O)OC(C)(C)C)CC[C@]314 | Insoluble | > 1000 nM | 4.15 nM | Insoluble | > 1000 nM | 184 nM | <88.4 |  |  |  |  |  |  |  |
| Cc1cc(NC(=O)Nc2ccc(N(C)C)cc2)c2cc(F)cc(F)c2n1.Cl.Cl | Insoluble | > 1000 nM | 18.9 nM | Insoluble | > 1000 nM | > 1000 nM | <88.4 | 2070 nM |  |  |  |  |  |  |
| COc1ccc2c3c1O[C@H]1[C@H](N(C)C(=O)/C=C/c4ccoc4)CC[C@@]4(O)[C@@H](C2)N(S(=O)(=O)c2ccc(N(C)C)cc2)CC[C@]314.Cl | Insoluble | > 1000 nM | 12.9 nM | Insoluble | > 1000 nM | > 1000 nM | <88.4 |  |  |  |  |  |  |  |
| COc1ccc2c3c1O[C@H]1[C@H](N(C)C(=O)/C=C/c4ccoc4)CC[C@@]4(O)[C@@H](C2)N(S(=O)(=O)c2ccc([N+](=O)[O-])cc2)CC[C@]314 | Insoluble |  | 12.5 nM | Insoluble |  |  | <88.4 |  |  |  |  |  |  |  |
